Article PMC4242840 (The Journal of Cell Biology, 2014)
Entries after “also recorded” stand apart in the source; their conditions may differ.

What was measured:
[1] = biological target: T1, HIS6-Rsa4 WD40 domain (S. cerevisiae, UniProt P25382 112-515); assay: pull-down
T1 sequence: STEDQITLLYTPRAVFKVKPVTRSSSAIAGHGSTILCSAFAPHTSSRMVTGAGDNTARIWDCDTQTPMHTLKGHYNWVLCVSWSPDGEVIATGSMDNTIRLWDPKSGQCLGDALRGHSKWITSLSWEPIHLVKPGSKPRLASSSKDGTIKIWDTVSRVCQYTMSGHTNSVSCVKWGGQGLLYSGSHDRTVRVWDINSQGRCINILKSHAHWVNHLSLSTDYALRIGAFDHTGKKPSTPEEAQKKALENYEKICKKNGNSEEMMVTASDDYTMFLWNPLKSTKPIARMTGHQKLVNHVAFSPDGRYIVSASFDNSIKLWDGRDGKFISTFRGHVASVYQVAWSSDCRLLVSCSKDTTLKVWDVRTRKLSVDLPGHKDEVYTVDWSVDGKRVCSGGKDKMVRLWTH

[2] = biological target: T2, Rsa4 β-propeller (Rsa4Δ136) (S. cerevisiae, UniProt P25382 137-515); assay: ITC
T2 sequence: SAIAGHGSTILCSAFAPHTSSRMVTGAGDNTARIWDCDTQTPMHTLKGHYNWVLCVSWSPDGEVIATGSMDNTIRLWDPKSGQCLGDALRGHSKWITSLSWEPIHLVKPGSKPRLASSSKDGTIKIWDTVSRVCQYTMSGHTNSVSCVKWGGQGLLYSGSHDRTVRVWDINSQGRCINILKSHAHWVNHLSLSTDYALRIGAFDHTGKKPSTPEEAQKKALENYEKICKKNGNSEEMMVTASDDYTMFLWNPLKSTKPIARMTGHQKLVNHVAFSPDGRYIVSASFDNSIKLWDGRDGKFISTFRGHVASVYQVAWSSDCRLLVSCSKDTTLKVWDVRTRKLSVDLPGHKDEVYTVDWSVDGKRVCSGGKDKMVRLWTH

[3] = biological target: T3, HIS6-TEV-Rsa4 full-length (S. cerevisiae, UniProt P25382 1-515); assay: pull-down
T3 sequence: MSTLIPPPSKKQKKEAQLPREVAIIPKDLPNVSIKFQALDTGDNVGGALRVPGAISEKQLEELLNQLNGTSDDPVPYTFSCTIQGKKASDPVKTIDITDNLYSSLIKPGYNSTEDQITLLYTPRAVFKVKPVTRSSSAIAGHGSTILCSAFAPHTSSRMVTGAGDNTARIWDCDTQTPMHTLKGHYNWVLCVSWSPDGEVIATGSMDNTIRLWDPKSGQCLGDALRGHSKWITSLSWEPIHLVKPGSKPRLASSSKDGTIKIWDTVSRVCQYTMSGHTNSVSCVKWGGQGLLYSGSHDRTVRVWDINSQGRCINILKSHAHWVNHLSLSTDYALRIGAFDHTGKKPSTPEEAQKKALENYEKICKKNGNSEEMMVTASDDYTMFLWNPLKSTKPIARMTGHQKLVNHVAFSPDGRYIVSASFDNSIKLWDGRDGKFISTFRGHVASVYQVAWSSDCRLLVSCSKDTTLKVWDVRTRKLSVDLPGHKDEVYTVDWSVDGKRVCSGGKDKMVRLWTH

[4] = test system: Nsa2 shuffle strain (nsa2Δ); assay: complementation of nsa2Δ; format: cell-based, Saccharomyces cerevisiae; conditions: SDC+FOA, 30°C, 2 or 3 d
[5] = test system: 25S rRNA helices H89, H90, H42; assay: UV cross-linking and analysis of cDNA; format: binding, Saccharomyces cerevisiae; conditions: in vivo UV cross-linking, % of hits
Procedure, shortened: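 Yeast culture was UV-irradiated to cross-link protein to RNA, then lysed with zirconia beads. Nsa2-His-TEV-ProtA was bound to IgG-Sepharose and eluted with TEV. The eluate was RNase-treated and denatured, and Nsa2 was repurified on Ni-NTA under denaturing conditions. Cross-linked RNA was ligated to 3′ and 5′ DNA linkers and sequenced; hits were mapped to rRNA helices.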

[6] = test system: wild-type yeast growth; assay: dominant-negative phenotype upon GAL overexpression in wild-type yeast; format: cell-based, Saccharomyces cerevisiae; conditions: GAL promoter, galactose medium, 30°C, 2 or 3 d
[7] = test system: pre-60S particles; assay: association with pre-60S particles; format: cell-based, Saccharomyces cerevisiae
Procedure, shortened: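 Wild-type yeast expressed plasmid-borne NSA2-FTpA or nsa2 Y90A-FTpA. Cells were treated with cycloheximide for 15 min and lysed with glass beads. Whole-cell lysates were fractionated on 10–50% sucrose gradients (16 h, 27,000 rpm, 0.4 ml fractions), and fractions were probed by Western blot with anti-ProtA to detect tagged Nsa2.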

[8] = test system: 60S subunit formation and nuclear export; assay: 60S biogenesis/export upon overexpression; format: cell-based, Saccharomyces cerevisiae; conditions: galactose-containing medium, 6 h (nsa2) or 8 h (rsa4)
Procedure, shortened: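 Wild-type yeast carried plasmids for the 60S reporter Rpl25-EGFP and mRFP-Nop1, plus 2μ GAL-driven NSA2 alleles. Cells were shifted to galactose medium for 6 h (Nsa2), washed in water and imaged at room temperature (100× oil objective, EGFP/Cy3 filters). For profiles, cells were treated with cycloheximide for 15 min, lysed with glass beads and run on 10–50% sucrose gradients (16 h, 27,000 rpm), recorded at 254 nm.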

[9] = test system: 60S subunit production / pre-60S composition; assay: pulse-chase labeling with affinity purification of Rpl25; format: cell-based, Saccharomyces cerevisiae
Procedure, shortened: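 Strain DS1-2b carried an amber-suppressor tRNA/synthetase plasmid and a GAL plasmid co-expressing 2×HA-TAG-Rpl25-FTpA with wild-type or Y90A Nsa2. After 60 min galactose induction, O-methyl-tyrosine was added as a 7 min pulse, followed by a 20 min chase with tetracycline and glucose. Rpl25 was TAP-purified, run on SDS-PAGE with Coomassie staining, and bands were identified by mass spectrometry.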

[10] = test system: pre-60S particles; assay: affinity purification of Rpl5-FTpA constructs; format: cell-based, Saccharomyces cerevisiae; conditions: Flag-TEV-ProtA bait
Procedure, shortened: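 Rpl5 variants tagged with Flag-TEV-ProtA were purified from a 2-liter yeast culture pellet. Steps: IgG-Sepharose 90 min, TEV elution 120 min, FLAG beads 45 min, FLAG-peptide elution. Eluates were run alongside pre-60S particles purified via Nsa2-FTpA and FTpA-Rsa4, then analysed by SDS-PAGE and Western blot.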

GDALPTYLLDREQ (domain or fragment) [MBP-Nsa2 84–96 aa]
binding result [1]: binds

DALPTYLLDRE [Nsa2 peptide (85–95 aa, DALPTYLLDRE)]
binding result [2]: binds

B1: MBP-Nsa2 (natural protein)
chain: MPQNDYIERHIKQHGKRLDHEERKRKREARESHKISERAQKLTGWKGKQFAKKRYAEKVSMRKKIKAHEQSKVKGSSKPLDTDGDALPTYLLDREQNNTAKAISSSIKQKRLEKADKFSVPLPKVRGISEEEMFKVIKTGKSRSKSWKRMITKHTFVGEGFTRRPVKMERIIRPSALRQKKANVTHPELGVTVFLPILAVKKNPQSPMYTQLGVLTKGTIIEVNVSELGMVTAGGKVVWGKYAQVTNEPDRDGCVNAVLLV
binding result [3]: binds

B2: nsa2 Y90F: Nsa2 with tyrosine 90 mutated to phenylalanine (protein)
chain: MPQNDYIERHIKQHGKRLDHEERKRKREARESHKISERAQKLTGWKGKQFAKKRYAEKVSMRKKIKAHEQSKVKGSSKPLDTDGDALPTFLLDREQNNTAKAISSSIKQKRLEKADKFSVPLPKVRGISEEEMFKVIKTGKSRSKSWKRMITKHTFVGEGFTRRPVKMERIIRPSALRQKKANVTHPELGVTVFLPILAVKKNPQSPMYTQLGVLTKGTIIEVNVSELGMVTAGGKVVWGKYAQVTNEPDRDGCVNAVLLV
modifications: left off: MBP, N-terminal, kept
growth / viability (complementation) [4]: normal growth

B3: MBP-Nsa2 Y90F (natural protein)
chain: MPQNDYIERHIKQHGKRLDHEERKRKREARESHKISERAQKLTGWKGKQFAKKRYAEKVSMRKKIKAHEQSKVKGSSKPLDTDGDALPTFLLDREQNNTAKAISSSIKQKRLEKADKFSVPLPKVRGISEEEMFKVIKTGKSRSKSWKRMITKHTFVGEGFTRRPVKMERIIRPSALRQKKANVTHPELGVTVFLPILAVKKNPQSPMYTQLGVLTKGTIIEVNVSELGMVTAGGKVVWGKYAQVTNEPDRDGCVNAVLLV
binding result [3]: binds

B4: Nsa2-His6-TEV-ProtA: Nsa2 tagged with His6-TEV-ProtA used for CRAC (protein, UniProt P40078 1-261, looked up)
Ribosome biogenesis protein …: MPQNDYIERHIKQHGKRLDHEERKRKREARESHKISERAQKLTGWKGKQFAKKRYAEKVSMRKKIKAHEQSKVKGSSKPLDTDGDALPTYLLDREQNNTAKAISSSIKQKRLEKADKFSVPLPKVRGISEEEMFKVIKTGKSRSKSWKRMITKHTFVGEGFTRRPVKMERIIRPSALRQKKANVTHPELGVTVFLPILAVKKNPQSPMYTQLGVLTKGTIIEVNVSELGMVTAGGKVVWGKYAQVTNEPDRDGCVNAVLLV
modifications: His6-TEV-ProtA tag
CRAC hits on H42 ([5]; rRNA helix H42): 15% | CRAC hits on H89 ([5]; rRNA helix H89): 60% | CRAC hits on H90 ([5]; rRNA helix H90): 25%

B5: nsa2 Y90A: Nsa2 with tyrosine 90 mutated to alanine (protein)
chain: MPQNDYIERHIKQHGKRLDHEERKRKREARESHKISERAQKLTGWKGKQFAKKRYAEKVSMRKKIKAHEQSKVKGSSKPLDTDGDALPTALLDREQNNTAKAISSSIKQKRLEKADKFSVPLPKVRGISEEEMFKVIKTGKSRSKSWKRMITKHTFVGEGFTRRPVKMERIIRPSALRQKKANVTHPELGVTVFLPILAVKKNPQSPMYTQLGVLTKGTIIEVNVSELGMVTAGGKVVWGKYAQVTNEPDRDGCVNAVLLV
modifications: left off: MBP, N-terminal, kept
growth / viability (complementation) [4]: nonviable | dominant-negative phenotype upon overexpression [6]: dominant lethal | dominant-negative phenotype upon overexpression ([6]; listed as Nsa2 Y90A): strong dominant-lethal phenotype | association with pre-60S particles ([7]; 10–50% sucrose gradient, anti-ProtA Western blot): still associated with pre-60S particles; also recorded: efficiently assembled into preribosomes | replacement of endogenous Nsa2 in preribosomes ([7]; upon overexpression): replacement of endogenous Nsa2 within the preribosomes | effect of overexpression on 60S biogenesis / export [8]: defect in 60S subunit export | effect of overexpression on 60S biogenesis / export ([8]; listed as Nsa2 Y90A): specific block in nuclear export and formation of 60S subunits | 60S production in pulse-chase ([9]; 60-min galactose induction, 7 min Ome-Tyr pulse, 20 min chase): arrests 60S biogenesis | enrichment of methyl-transferases Spb1 and Nop2 ([9]; arrested preribosomal intermediate, HA-Rpl25-Flag-ProtA purification): strongly enriched

B6: wild-type Rpl5: ribosomal protein Rpl5 (uL18), wild type (protein)
chain: MAFQKDAKSSAYSSRFQTPFRRRREGKTDYYQRKRLVTQHKAKYNTPKYRLVVRFTNKDIICQIISSTITGDVVLAAAYSHELPRYGITHGLTNWAAAYATGLLIARRTLQKLGLDETYKGVEEVEGEYELTEAVEDGPRPFKVFLDIGLQRTTTGARVFGALKGASDGGLYVPHSENRFPGWDFETEEIDPELLRSYIFGGHVSQYMEELADDDEERFSELFKGYLADDIDADSLEDIYTSAHEAIRADPAFKPTEKKFTKEQYAAESKKYRQTKLSKEERAARVAAKIAALAGQQ
co-purified particles / Syo1 [10]: only recovered mature 60S subunits, plus Syo1
